Measured values collected from several papers.
Compare with care: the assays were run in different laboratories.
CYSLTR1: Cysteinyl leukotriene receptor 1 (CYSLTR1, Homo sapiens, UniProt Q9Y271)
BCHE: Cholinesterase (BCHE, Homo sapiens, UniProt P06276)

`CN(CCN1CCC(OC(=O)Nc2ccccc2-c2ccccc2)CC1)C(=O)c1ccc(CN2CCC(C(N)=O)CC2)cc1` has an inhibition of -13% (CYSLTR1; ligand displacement, radioligand; 1 µM).
With `O=C(Nc1cccnn1)N1CCN([C@@H]2CCOc3cc(C(F)(F)F)ccc32)CC1` the inhibition was 6% (CYSLTR1; ligand displacement; 20 µM).
`COc1ccc(S(=O)(=O)N2CCCCC2)cc1C` has an inhibition of < 30% (CYSLTR1; ligand displacement, radioligand; 10 µM).
With `C#Cc1n[nH]c2c(-c3cn([C@@H](C)c4ccccn4)c(=O)[nH]c3=O)cc(F)cc12` the inhibition was 5.4% (Fibroblast growth factor receptor 1 (FGFR1, Homo sapiens, UniProt P11362); enzyme activity, inhibitor; 0.1 µM).
For `CC(C)N1CCC[C@H]1CNC(=O)c1cn(C2CCCC2)c(=O)c2c1c1ccccc1n2C`, the inhibition was 22% (CYSLTR1; ligand displacement, radioligand; 10 µM).
The inhibition of `COc1ccc2c(c1)[nH]c1c(C)nccc12` is reported as 25.7% (BCHE; enzyme activity, inhibitor, Ellman; 1 µM).
For `C#Cc1n[nH]c2c(-c3cn([C@@H](C)c4ccccc4)c(=O)[nH]c3=O)cc(F)cc12`, the inhibition was -4.7% (Fibroblast growth factor receptor 1 (FGFR1, Homo sapiens, UniProt P11362, V561M); enzyme activity, inhibitor; 0.1 µM).
With `C=CCn1c2cc(OC(=O)CCCCN3CCN(Cc4ccccc4Cl)CC3)ccc2c2ccnc(C)c21` the inhibition was 46.1% (BCHE; enzyme activity, inhibitor, Ellman; 1 µM).
`Cn1cc(-c2cccc(N3CCc4c(sc5c4CC(C)(C)C5)C3=O)c2CO)cc(Nc2ccncn2)c1=O` has an inhibition of 53% (Tyrosine-protein kinase Fgr (FGR, Homo sapiens, UniProt P09769); enzyme activity, inhibitor; 1 µM).
The inhibition of `C=CCn1c2cc(OC(=O)CCCCN3CCN(Cc4ccccc4)CC3)ccc2c2ccnc(C)c21` is reported as 38.5% (BCHE; enzyme activity, inhibitor, Ellman; 1 µM).
For `[C-]#[O+]`, the inhibition was 70% (Catalase (CAT, Bos taurus, UniProt P00432); enzyme activity, inhibitor; 1 mM).
With `COc1cc(CNC(=O)CCCC/C=C/C(C)C)ccc1O` the inhibition was 32.3% (DNA dC->dU-editing enzyme APOBEC-3B (Homo sapiens, UniProt Q9UH17); enzyme activity, inhibitor, fluorescence; 100 µM).
For `C=CCn1c2cc(OC(=O)CCCCN3CCN(Cc4ccccc4F)CC3)ccc2c2ccnc(C)c21`, the inhibition was 21% (BCHE; enzyme activity, inhibitor, Ellman; 1 µM).
